Experimental data from ChEMBL document CHEMBL1145683, “Structure-cytotoxicity relationships of some helenanolide-type sesquiterpene lactones” (J Nat Prod, 1997).

What was measured:
[1] = Cytotoxicity against mouse cloned EN2 cells after 72 hrs by MTT assay; format: functional, cell-based; conditions: EN2, 72 h
How it was run: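 EN2 murine cloned Ehrlich ascites line, grown in suspension in RPMI 1640 with 10% heat-inactivated FBS and used in exponential growth. 500 cells/well, continuous 72 h compound exposure at 37 °C, 5% CO2. Stocks 10 mM in EtOH or DMSO. Read-out: MTT reduction over 3 h 45 min, formazan in DMSO, A550. IC50 is 50% growth inhibition relative to control; mean ± SD, n≥3.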

[2] = Cytotoxicity against mouse cloned EN2 cells after 2 hrs by MTT assay; format: functional, cell-based; conditions: EN2, 2 h
How it was run: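 Murine EN2 Ehrlich ascites cells (RPMI 1640, 10% heat-inactivated FBS, exponential growth, >95% trypan blue exclusion), 500 cells/well, exposed 2 h at 37 °C, 5% CO2. Compound washed out in three spin steps, then 72 h further culture. MTT added for 3 h 45 min, formazan dissolved in DMSO, A550 read. IC50 = 50% growth inhibition vs medium-blank-corrected control; mean ± SD, n≥3.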

Compound	IC50 [1]	IC50 [2]
C[C@@H]1C[C@H]2OC(=O)[C@@H](C)[C@H]2[C@H](O)[C@]2(C)C(=O)C=C[C@@H]12	6.5 µM	128 µM
C=C1C(=O)O[C@@H]2C[C@@H](C)[C@@H]3[C@@H](OC(C)=O)C[C@@H](O)[C@@]3(C)C[C@H]12	10.6 µM	102 µM
CC(=O)O[C@H]1[C@@H]2[C@H](C)C(=O)O[C@@H]2C[C@@H](C)[C@@H]2C=CC(=O)[C@]21C	3.5 µM	43 µM
CC(C)CC(=O)O[C@H]1[C@@H]2[C@H](C)C(=O)O[C@@H]2C[C@@H](C)[C@@H]2C=CC(=O)[C@]21C	1.7 µM	20 µM
C=C1C(=O)O[C@@H]2C[C@@H](C)[C@@H]3[C@@H](O)C[C@@H](O)[C@@]3(C)[C@@H](OC(=O)/C(C)=C/C)[C@H]12	20.7 µM	> 100 µM
C=C1C(=O)O[C@@H]2C[C@@H](C)[C@@H]3[C@@H](O)C[C@@H](OC(=O)/C(C)=C/C)[C@@]3(C)[C@@H](O)[C@H]12	10.4 µM	116 µM
C/C=C(\C)C(=O)O[C@H]1[C@@H]2[C@H](C)C(=O)O[C@@H]2C[C@@H](C)[C@@H]2C=CC(=O)[C@]21C	2.6 µM	19 µM
C=C1C(=O)O[C@@H]2C[C@@H](C)[C@@H]3[C@@H](O)C[C@@H](O)[C@@]3(C)[C@@H](O)[C@H]12	13.6 µM	–
C=C1C(=O)O[C@@H]2C[C@@H](C)[C@@H]3C=CC(=O)[C@@]3(C)[C@@H](OC(=O)/C(C)=C/C)[C@H]12	1 µM	5.3 µM
C=C1C(=O)O[C@H]2C[C@@H](C)[C@@H]3C=CC(=O)[C@@]3(C)[C@H](OC(=O)CC(C)C)[C@H]12	0.99 µM	5.4 µM
CC(=O)O[C@H]1C[C@@H](O)[C@]2(C)[C@@H]1[C@H](C)C[C@H]1OC(=O)[C@@H](C)[C@H]1[C@@H]2O	> 100 µM	> 100 µM
C/C=C(\C)C(=O)O[C@H]1[C@@H]2[C@H](C)C(=O)O[C@@H]2C[C@@H](C)[C@@H]2[C@@H](O)CC(=O)[C@]21C	76 µM	> 100 µM
C=C1C(=O)O[C@@H]2C[C@@H](C)[C@@H]3[C@@H](O)C[C@@H](O)[C@@]3(C)C[C@H]12	15.2 µM	–
C=C1C(=O)O[C@@H]2C[C@@H](C)[C@@H]3C=CC(=O)[C@@]3(C)[C@@H](OC(=O)CC(C)C)[C@H]12	0.72 µM	3.2 µM
C=C1C(=O)O[C@@H]2C[C@@H](C)[C@@H]3C=CC(=O)[C@@]3(C)[C@@H](OC(C)=O)[C@H]12 [ANGUSTIBALIN]	0.22 µM	1.3 µM
C=C1C(=O)O[C@@H]2C[C@@H](C)[C@@H]3[C@@H](O)CC(=O)[C@@]3(C)[C@@H](OC(=O)/C(C)=C/C)[C@H]12 [ARNIFOLIN]	4 µM	62 µM
C=C1C(=O)O[C@H]2C[C@@H](C)[C@@H]3C=CC(=O)[C@@]3(C)[C@@H](OC(C)=O)[C@H]12 [BIGELOVIN]	0.36 µM	2 µM
C=C1C(=O)O[C@@H]2C[C@@H](C)[C@@H]3[C@@H](OC(C)=O)C[C@@H](O)[C@@]3(C)[C@@H](O)[C@H]12 [CHAMISSONOLIDE]	7.6 µM	106 µM
C=C1C(=O)O[C@@H]2C[C@@H](C)[C@@H]3C=CC(=O)[C@@]3(C)[C@@H](OC(=O)C(C)C)[C@H]12 [HELENALINISOBUTYRATE]	0.17 µM	1.3 µM
C=C1C(=O)O[C@@H]2C[C@@H](C)[C@@H]3C=CC(=O)[C@@]3(C)[C@@H](O)[C@H]12 [HELENALIN]	0.39 µM	2.4 µM
C=C1C(=O)O[C@H]2C[C@@H](C)[C@@H]3C=CC(=O)[C@@]3(C)[C@H](O)[C@H]12 [MEXICANIN I]	0.56 µM	2.7 µM
